pEC50: −log10 of the molar value. Counter-ions that a name gives are not always drawn.
Key:
[1] = test system: Human immunodeficiency virus 1; test: Antiviral activity against HIV1 infected in human PBMC assessed as inhibition of viral replication by measuring reverse transcriptase activity in cell supernatant preincubated with cells followed by viral infection measured after 7 days by radioactive incorporation polymerization assay; format: functional, organism-based
How it was run: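 HIV-infected PBMCs; antiviral activity read as reverse transcriptase in cell supernatants; EC50 is the concentration in μM that inhibits HIV-1 by 50%.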

[2] = (§1) Cytotoxicity against human PBMC assessed as reduction in cell viability by XTT assay; format: cell-based
How it was run: (§2)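 CC50 is the concentration in μM that reduces viability of uninfected PBMCs by 50%.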

[3] = Therapeutic index, ratio of CC50 for human PBMC to EC50 for HIV1 infected in human PBMC; format: toxicity; conditions: read-out: Ratio CC50/EC50
How it was run: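 TI is the ratio of PBMC CC50 (uninfected cells, 50% viability loss) to EC50 for 50% inhibition of HIV-1, both in μM; HIV-1 activity measured as reverse transcriptase in supernatants of infected PBMCs.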

[4] = test system: Hepatitis B virus; test: Antiviral activity against HBV infected in human HepG2.2.15 cells assessed as inhibition of viral DNA in cell supernatant incubated for 3 days in presence of 10% FBS followed by compound treatment in absence of 10% FBS for 3 days by qRT-PCR method; format: functional, organism-based; conditions: HepG2.2.15, 72 h
How it was run: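 HBV assay in HepG2.2.15 cells; viral DNA quantified by qPCR after 6 days of incubation.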

[5] = (§3) Cytotoxicity against human HepG2.2.15 cells assessed as reduction in cell viability after 6 days by XTT assay; format: cell-based, HepG2 2.2.15; conditions: HepG2.2.15 cells
[6] = Therapeutic index, ratio of CC50 for human HepG2.2.15 cells to EC50 for HBV infected in human HepG2.2.15 cells; format: toxicity, cell-based; conditions: read-out: Ratio CC50/EC50
[7] = test system: PBMC; test: as §1; format: cell-based; how it was run: as §2
[8] = test system: HepG2 2.2.15; test: as §3; format: cell-based; conditions: hepg2 2.2.15, 144 h
[9] = Therapeutic index, ratio of CC90 for human PBMC to EC90 for HIV1 infected in human PBMC; format: toxicity; conditions: read-out: TI
How it was run: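 HIV-1-infected human PBMCs; antiviral effect read as reverse transcriptase activity in culture supernatants. Toxicity measured as loss of viability in uninfected PBMCs. Index calculated as the cytotoxic concentration divided by the effective concentration at the 90% level (CC90/EC90).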

[10] = Half life in human plasma at 2 mg by LC-MS analysis; format: ADME, cell-free
How it was run: (§4)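 Compound incubated in human serum, PBS (pH 7.4), DMEM, or carbonate/bicarbonate buffer (pH 9). Aliquots were taken at several time points over 2 h, with a final sample at 24 h, and analysed by LC-MS to follow decomposition. Half-life was derived from loss of parent over time.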

[11] = Half life in pH 7.4 phosphate buffered saline at 2 mg using kimax glassware by LC-MS analysis; format: physicochemical; how it was run: as §4
[12] = Half life in pH 9 Sodium carbonate/bicarbonate buffer at 2 mg using kimax glassware by LC-MS analysis; format: physicochemical; how it was run: as §4
[13] = Half life in DMEM at 2 mg using kimax glassware by LC-MS analysis; format: physicochemical; how it was run: as §4
[14] = Stability in pH 9 Sodium carbonate/bicarbonate buffer at 2 mg by LC-MS analysis; format: physicochemical; conditions: in vitro; how it was run: as §4
[15] = Stability in DMEM at 2 mg by LC-MS analysis; format: physicochemical; conditions: in vitro; how it was run: as §4
[16] = Oral bioavailability in rhesus monkey by HPLC analysis; format: ADME, organism-based, Macaca mulatta; conditions: in vivo
[17] = Oral bioavailability in rat at 30 mg/kg, administered through gastric intubation by HPLC analysis; format: ADME, organism-based; conditions: in vivo

Compound | pEC50 [1] | selectivity ratio [3] | pEC50 [4] | selectivity ratio [6] | CC50 [7] [µM] | CC50 [8] [µM] | further results
CCCCCCCCCCCCCCCCCCSSCCOP(=O)(CO[C@H](C)Cn1cnc2c(N)ncnc21)OCCSSCCCCCCCCCCCCCCCCCC | 6.48 | > 76 | < 4.60 | > 1 |  |  | CC50 [2]: > 25 µM; CC50 at 144 h [5]: > 25 µM
CCCCCCCCCCCCCCCCSSCCOP(=O)(CO[C@H](C)Cn1cnc2c(N)ncnc21)OCC (some centres undefined) | 6.46 | 104 |  |  | 36.2 |  | 
CCCCCCCCCCCCCCCCCCSSCCOP(=O)(O)CO[C@H](C)Cn1cnc2c(N)ncnc21 | 9.22 | 11000 | 6.30 | > 50 | 6.36 | > 50 | 
CCCCCCCCCCCCCCCCOCCCOP(=O)(O)CO[C@H](C)Cn1cnc2c(N)ncnc21 [TENOFOVIR EXALIDEX] | 7.70 | > 5000 |  |  | > 100 |  | 
CC(C)OC(=O)OCOP(=O)(CO[C@H](C)Cn1cnc2c(N)ncnc21)OCOC(=O)OC(C)C [TENOFOVIR DISOPROXIL FUMARATE] | 8.34 | 9500 | 6.47 | 86 to 190 | 43.7 |  | CC50 at 144 h [5]: 29.2 to 64.5 µM; selectivity ratio [9]: 1300
C[C@H](Cn1cnc2c(N)ncnc21)OCP(=O)(O)OCCS |  |  | 4.38 |  | > 100 | > 100 | 
CCCCCCCCCCCCSSCCOP(=O)(O)CO[C@H](C)Cn1cnc2c(N)ncnc21 | 8.52 | 8300 | 5.78 | > 30 | 25 | > 50 | 
CCCCCCCCCCCCCCCCSSCCOP(=O)(CO[C@H](C)Cn1cnc2c(N)ncnc21)OC (some centres undefined) | 7.59 | 1500 |  |  | 38.2 |  | 
CCCCCCCCCCSSCCOP(=O)(O)CO[C@H](C)Cn1cnc2c(N)ncnc21 | 7.07 | > 590 | < 4.30 | > 1 | > 50 | > 50 | 
CCCCCCCCCCCCCCSSCCOP(=O)(O)CO[C@H](C)Cn1cnc2c(N)ncnc21.N | 9.30 | 28000 to 30000 | 6.35 | > 56 | 14 | > 25 | selectivity ratio [9]: 11000; t1/2 [10]: > 24 h; half-life [11]: < 2 h; half-life [12]: < 2 h; half-life [13]: < 2 h; Stability [14]: Unstable; Stability [15]: Unstable
Nc1ncnc2c1ncn2CCOCP(=O)(O)O [ADEFOVIR] |  |  |  |  |  |  | bioavailability [16]: < 1%; bioavailability [17]: 8 to 11%
CCCCCCCCCCCCCCCCSSCCOP(=O)(CO[C@H](C)Cn1cnc2c(N)ncnc21)OCCCC (some centres undefined) | 6.72 | 150 |  |  | 27.9 |  | 
CCCCCCCCCCCCCCCCSSCCOP(=O)(CO[C@H](C)Cn1cnc2c(N)ncnc21)OCc1ccccc1 (some centres undefined) | 7.74 | 2300 |  |  | 41.1 |  | 

— ChEMBL document CHEMBL4477226, “Reduction Sensitive Lipid Conjugates of Tenofovir: Synthesis, Stability, and Antiviral Activity” (J Med Chem, 2016)
